Assay [1] concerns the target T1, Histamine H4 receptor (Homo sapiens, UniProt Q9H3N8). To be noted: SK-N-MC, 300 nM.
The target in assay [2] is T1, Histamine H4 receptor. To be noted: SK-N-MC, 1 uM.
Assay [3] addresses T1, Histamine H4 receptor. To be noted: SK-N-MC, 100 nM.
In assay [4] the target is T1, Histamine H4 receptor. The experiment in a line: Displacement of [3H]histamine from human histamine H4 receptor transfected in SK-N-MC cells. On the technique in general: Loss of bound radioactivity is the signal in a displacement assay; it reports binding, not function.
Assay [5] addresses T1, Histamine H4 receptor. The experiment in a line: Agonist activity at human histamine H4 receptor transfected in SK-N-MC cells. In kind it is functional, cell-based.
Assay [6] addresses T1, Histamine H4 receptor. Briefly: Activity at human histamine H4 receptor transfected in SK-N-MC cells by cAMP assay. In kind it is functional, cell-based. In a few lines:
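Colorimetric cAMP read-out in SK-N-MC cells stably expressing the human H4 receptor together with a CRE-β-galactosidase reporter gene, used to measure functional activity.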

Assay [7] deals with T1, Histamine H4 receptor. To be noted: SK-N-MC, 30 nM.
The target in assay [8] is T2, Histamine H1 receptor (Homo sapiens, UniProt P35367). Briefly: Displacement of [3H]mepyramine from human histamine H1 receptor.
T2 sequence (P35367 whole entry): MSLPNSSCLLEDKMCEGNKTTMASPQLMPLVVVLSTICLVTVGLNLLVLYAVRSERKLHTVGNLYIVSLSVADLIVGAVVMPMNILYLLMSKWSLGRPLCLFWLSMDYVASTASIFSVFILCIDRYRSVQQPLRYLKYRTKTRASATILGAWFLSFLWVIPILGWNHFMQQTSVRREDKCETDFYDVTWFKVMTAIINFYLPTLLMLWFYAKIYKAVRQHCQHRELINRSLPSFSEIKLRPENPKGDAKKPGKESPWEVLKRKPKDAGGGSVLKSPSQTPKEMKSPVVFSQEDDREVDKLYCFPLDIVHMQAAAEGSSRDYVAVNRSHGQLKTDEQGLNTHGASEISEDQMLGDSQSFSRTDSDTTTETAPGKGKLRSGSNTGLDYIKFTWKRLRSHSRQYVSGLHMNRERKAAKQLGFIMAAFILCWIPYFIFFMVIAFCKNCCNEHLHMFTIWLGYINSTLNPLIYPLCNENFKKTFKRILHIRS
Assay [9] addresses T1, Histamine H4 receptor. To be noted: SK-N-MC, 10 nM.
The target of the next assay is Histamine H3 receptor (Homo sapiens, UniProt Q9Y5N1). Briefly: Displacement of [3H]histamine from human histamine H3 receptor transfected in SK-N-MC cells. Format: cell-based. A digest of the protocol: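 Homogenates of SK-N-MC cells stably expressing the human H3 receptor were used. Affinity was determined by radioligand displacement.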
Chain of Histamine H3 receptor (Q9Y5N1 whole entry): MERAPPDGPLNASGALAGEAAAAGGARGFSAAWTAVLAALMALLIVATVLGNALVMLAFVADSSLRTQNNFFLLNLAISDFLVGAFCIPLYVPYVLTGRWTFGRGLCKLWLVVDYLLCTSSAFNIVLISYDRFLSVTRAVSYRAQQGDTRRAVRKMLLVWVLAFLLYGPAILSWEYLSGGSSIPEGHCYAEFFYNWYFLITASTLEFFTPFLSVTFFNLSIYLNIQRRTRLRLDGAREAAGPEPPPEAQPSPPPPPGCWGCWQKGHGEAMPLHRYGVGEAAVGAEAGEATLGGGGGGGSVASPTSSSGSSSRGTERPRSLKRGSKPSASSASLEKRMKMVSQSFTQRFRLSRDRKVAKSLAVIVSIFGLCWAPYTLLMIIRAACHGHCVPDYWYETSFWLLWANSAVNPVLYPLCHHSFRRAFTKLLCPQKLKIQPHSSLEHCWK
Assay [10] deals with T2, Histamine H1 receptor. The experiment in a line: Activity at human histamine H1 receptor transfected in COS7 cells by NF-kappaB luciferase reporter assay. In kind it is functional, cell-based, COS-7.
The next assay addresses Histamine H2 receptor (Homo sapiens, UniProt P25021). Briefly: Displacement of [3H]APT from human histamine H2 receptor transfected in COS7 cells. In kind it is cell-based, COS-7.

The results in this text go back to ChEMBL document CHEMBL1137432, “Characterization of the histamine H4 receptor binding site. Part 1. Synthesis and pharmacological evaluation of dibenzodiazepine derivatives” (J Med Chem, 2006).

Each structure is given as a SMILES string.

T1 sequence (Q9H3N8 whole entry): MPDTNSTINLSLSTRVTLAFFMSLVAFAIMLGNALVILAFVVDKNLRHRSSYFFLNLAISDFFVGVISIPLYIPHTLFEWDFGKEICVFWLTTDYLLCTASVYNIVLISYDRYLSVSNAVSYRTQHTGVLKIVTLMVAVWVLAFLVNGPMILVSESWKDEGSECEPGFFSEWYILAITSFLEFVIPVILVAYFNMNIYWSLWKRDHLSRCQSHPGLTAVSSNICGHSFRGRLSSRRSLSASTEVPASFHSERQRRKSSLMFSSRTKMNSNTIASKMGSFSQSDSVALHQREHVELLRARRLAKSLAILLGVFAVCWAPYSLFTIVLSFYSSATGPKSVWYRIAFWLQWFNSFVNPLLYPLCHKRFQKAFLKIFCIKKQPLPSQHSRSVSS
Chain of Histamine H2 receptor (P25021 whole entry): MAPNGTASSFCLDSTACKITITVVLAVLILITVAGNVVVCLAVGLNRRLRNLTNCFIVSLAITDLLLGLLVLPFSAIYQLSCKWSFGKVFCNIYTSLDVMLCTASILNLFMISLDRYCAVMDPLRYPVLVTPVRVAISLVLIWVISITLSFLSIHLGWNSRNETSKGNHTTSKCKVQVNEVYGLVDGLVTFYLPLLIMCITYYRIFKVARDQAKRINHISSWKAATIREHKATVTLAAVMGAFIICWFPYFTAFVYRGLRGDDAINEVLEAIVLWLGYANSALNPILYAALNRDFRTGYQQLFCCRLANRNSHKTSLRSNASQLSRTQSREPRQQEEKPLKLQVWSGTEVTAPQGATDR

Consider `CN1CCN(C2=Nc3cc(Cl)ccc3Nc3ccccc32)CC1`, for which the Bmax amounted to 899 fmol/mg on Histamine H4 receptor [1], 987 fmol/mg on Histamine H4 receptor [2] and 996 fmol/mg on Histamine H4 receptor [3].
As for `CN1CCN(C2=Nc3ccccc3Oc3ccccc32)CC1`, the Ki – broadly, the dissociation constant of the complex between target and ligand, obtained from inhibition or displacement – on Histamine H4 receptor [4] was 132 nM. The Activity at Histamine H4 receptor [5] amounted to 1. For the same compound, the response at Histamine H4 receptor [6] was half-maximal at 302 nM (EC50).
In turn, `CCN1CCN(C2=Nc3cc(Cl)ccc3Oc3ccccc32)CC1` had an inhibition constant Ki at Histamine H4 receptor [4] of 288 nM.
The compound `Clc1ccc2c(c1)N=C(N1CCCCC1)c1ccccc1N2` gave a Ki on Histamine H4 receptor [4] greater than 10000 nM.
For the compound `CN1CCN(C2=Nc3cc(Cl)ccc3Sc3ccccc32)CC1` [ISOCLOTHIAPINE], on Histamine H4 receptor [4], the affinity corresponds to a Ki of 2040 nM.
The compound `CN1CCN(C2=Nc3cc(Cl)ccc3Oc3ccccc32)CC1` [ISOLOXAPINE] gave a Ki at Histamine H4 receptor [4] of 42.7 nM. Besides, on Histamine H4 receptor [5], the Activity came out at 1. In addition, the EC50 (commonly the concentration that produces a half-maximal response) on Histamine H4 receptor [6] is 28.2 nM.
`CN1CCN(C2=Nc3ccc(Cl)cc3Oc3cc(F)ccc32)CC1`: the Ki at Histamine H4 receptor [4] is 38.9 nM. For the same compound, the Activity at Histamine H4 receptor [5] stood at 1. This compound also showed an EC50 on Histamine H4 receptor [6] of 38.9 nM.
In turn, `CN1CCN(C2=Cc3ccccc3Oc3ccc(Cl)cc32)CC1` gave a Ki at Histamine H4 receptor [4] greater than 10000 nM.
Consider `CN1CCN(C2=Nc3cc(Cl)ccc3Oc3ccc(F)cc32)CC1`, for which the Ki at Histamine H4 receptor [4] is 191 nM. For the same compound, at Histamine H4 receptor [5], the Activity stood at 1. This compound also had an EC50 on Histamine H4 receptor [6] of 81.3 nM.
The compound `CC(C)N1CCN(C2=Nc3cc(Cl)ccc3Oc3ccccc32)CC1` showed a Ki at Histamine H4 receptor [4] of 1070 nM.
With `CN1CCN(C2=Nc3ccc(Cl)cc3Oc3c(F)cccc32)CC1`, the affinity on Histamine H4 receptor [4] corresponds to a Ki of 30.9 nM. Moreover, on Histamine H4 receptor [5], the Activity turned out to be 1. Besides, a half-maximal effect at Histamine H4 receptor [6] (EC50) was put at 20.4 nM.
For the compound `CN1CCN(C2=Nc3cc(Cl)ccc3N(C)c3ccccc32)CC1`, the Ki at Histamine H4 receptor [4] was 1410 nM.
Regarding `CN1CCN(C2=Nc3ccc(Cl)cc3Oc3c(Cl)cccc32)CC1`, the affinity on Histamine H4 receptor [4], expressed as Ki, was 45.7 nM. Also, the Activity at Histamine H4 receptor [5] was determined as 1. Moreover, the response at Histamine H4 receptor [6] was half-maximal at 14.8 nM (EC50).
Take `CN1CCN(C2=Nc3ccccc3Cc3ccccc32)CC1` [PERLAPINE]: on Histamine H4 receptor [4], affinity was put at a Ki of 4790 nM.
Compound `CN1CCN(C2=Nc3cc(Cl)ccc3Oc3c(F)cccc32)CC1` gave an inhibitory constant (Ki) at Histamine H4 receptor [4] of 27.5 nM. The Activity on Histamine H4 receptor [5] came to 1. This compound showed an EC50 on Histamine H4 receptor [6] of 14.8 nM.
Compound `Cc1ccc2c(c1)Oc1ccccc1C(N1CCN(C)CC1)=N2` gave a Ki on Histamine H4 receptor [4] of 79.4 nM. In addition, the Activity on Histamine H4 receptor [5] came to 1. For the same compound, at Histamine H4 receptor [6], the EC50 is 105 nM.
Turning to `CN1CCN(C2=Nc3ccccc3Oc3ccc(Cl)cc32)CC1` [LOXAPINE], the affinity on Histamine H4 receptor [4], expressed as Ki, was 4570 nM. The Activity on Histamine H4 receptor [5] came to 0.5. Besides, on Histamine H4 receptor [6], the midpoint of the response, the EC50, lay at 219 nM.
Consider `CN1CCN(C2=Nc3ccc(Cl)cc3Oc3ccccc32)CC1`, for which the values for the Bmax at Histamine H4 receptor [7], at Histamine H4 receptor [9] and at Histamine H4 receptor [3] were 934 fmol/mg, 951 fmol/mg and 934 fmol/mg, respectively. For the same compound, the Ki was 7.76 nM on Histamine H1 receptor [8], 9.12 µM on Histamine H3 receptor and 8.71 µM at Histamine H2 receptor. Also, at Histamine H1 receptor [10], the EC50 is 6.76 nM. On Histamine H4 receptor [5], this compound returned an Activity of 1.
`Clc1ccc2c(c1)N=C(N1CCOCC1)c1ccccc1N2` showed a Ki on Histamine H4 receptor [4] greater than 10000 nM.
Compound `CN1CCN(C2=Nc3cc(Cl)ccc3Oc3cc(Cl)ccc32)CC1` showed a Ki at Histamine H4 receptor [4] of 309 nM. This compound also showed an Activity on Histamine H4 receptor [5] of 1. Moreover, on Histamine H4 receptor [6], a half-maximal response (EC50) required 102 nM.
At Histamine H4 receptor [4], `OCCN1CCN(C2=Nc3cc(Cl)ccc3Nc3ccccc32)CC1` had a Ki of 4680 nM.
In the case of `Clc1ccc2c(c1)N=C(N1CCNCC1)c1ccccc1O2`, the Ki at Histamine H4 receptor [4] was 324 nM.
